Drawing on ChEMBL document CHEMBL3994572, “Antiviral Triterpenes from the Twigs and Leaves of Lyonia ovalifolia” (J Nat Prod, 2016), this text covers IC50 for 10 molecules.

The test system of one experiment is Human alphaherpesvirus 1. The experiment can be described thus: Antiviral activity against Herpes simplex virus-1 F VR 733 infected in African green monkey Vero cells assessed as inhibition of virus-induced cytopathic effect. Format: functional. The settings on record: Human alphaherpesvirus 1, Strain F ATCC VR 733, Vero. In outline:
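Vero cells (2.5 × 10^4/well) were seeded for 24 h, then the medium was removed. Cells were infected with HSV-1 at 100 TCID50 for 2 h, then given graded compound concentrations. Incubation continued until control CPE reached 4+. Runs were in triplicate, repeated at least three times. IC50 is the minimal concentration inhibiting 50% of CPE, by Reed and Muench.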

Another experiment concerns Influenza A virus. The experiment can be described thus: Antiviral activity against Influenza A virus A/95-359 infected in MDCK cells assessed as inhibition of virus-induced cytopathic effect. The settings on record: A/95-359, MDCK. The experiment is classed as functional, cell-based. In outline:
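MDCK cells (2.5 × 10^4/well) seeded 24 h, PBS-washed, infected with influenza A/95-359 at 100 TCID50 for 2 h, then exposed to graded compound concentrations until control CPE reached 4+. IC50 = minimal concentration inhibiting 50% of CPE (Reed and Muench); triplicate, at least three separate experiments. […] SI = TC50/IC50.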

The test system of a further experiment is Coxsackievirus B3. The experiment can be described thus: Antiviral activity against Coxsackievirus B3 infected in African green monkey Vero cells assessed as inhibition of virus-induced cytopathic effect. Format: functional. Particulars: Enterovirus B. A digest of the protocol: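 Vero monolayers were infected with Cox B3 at 100 TCID50 and allowed 2 h adsorption at 37 °C. They were then washed with PBS and kept at 37 °C in MEM with 2% FBS, with or without graded concentrations of test compounds. Read-out was CPE.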

For orientation: IC50 means the concentration that gives 50% inhibition. With `C[C@H](CC[C@H](O[C@@H]1OC[C@H](O)[C@H](O)[C@H]1O)C(C)(C)O)[C@H]1CC[C@@]2(C(=O)O)C3=C(CC[C@]12C)[C@@]1(C)CC[C@@H](O[C@@H]2OC[C@H](O)[C@H](O)[C@H]2O)C(C)(C)[C@@H]1CC3`, the IC50 is ≥ 33.3 µM in the experiment with Human alphaherpesvirus 1, > 33.3 µM in the experiment on Influenza A virus and ≥ 33.3 µM in the experiment with Coxsackievirus B3.

Regarding `C[C@H]1[C@H](C)CC[C@@]23CC[C@@]4(C)[C@@]5(C)[C@H](C[C@@H](O)[C@]4(OC2=O)[C@H]13)[C@@]1(C)C[C@@H](O)[C@@H](O)[C@](C)(CO)[C@@H]1C[C@@H]5O`, the half-maximal inhibitory concentration (IC50) with Human alphaherpesvirus 1 was ≥ 33.3 µM; with Influenza A virus, > 33.3 µM; in the experiment on Coxsackievirus B3 it was ≥ 33.3 µM.

On to `C[C@H](CC[C@H](O[C@@H]1OC[C@H](O)[C@H](O)[C@H]1O)C(C)(C)O)[C@H]1CC[C@@]2(C(=O)O)[C@@H]3CCC4=C(CC[C@@H](O[C@H]5OC[C@@H](O)[C@@H](O)[C@@H]5O)C4(C)C)C[C@H]3CC[C@]12C`, for which the IC50 in the experiment on Human alphaherpesvirus 1 was ≥ 33.3 µM; in the experiment on Influenza A virus, > 33.3 µM; in the experiment on Coxsackievirus B3 it was ≥ 33.3 µM.

In the case of `C[C@H](CC[C@H](O[C@@H]1OC[C@H](O)[C@H](O)[C@H]1O)C(C)(C)O)[C@H]1CC[C@@]2(C(=O)O)[C@@H]3CCC4=C(CC[C@@H](O[C@@H]5O[C@H](CO)[C@@H](O)[C@H](O)[C@H]5O)C4(C)C)C[C@H]3CC[C@]12C`, the values for the IC50 in the experiment with Human alphaherpesvirus 1, in the experiment on Influenza A virus and in the experiment on Coxsackievirus B3 were ≥ 33.3 µM, > 33.3 µM and ≥ 33.3 µM, respectively.

Regarding `C[C@H](CC[C@H](O)C(C)(C)O)[C@H]1CC[C@@]2(C(=O)O)C3=C(CC[C@]12C)[C@@]1(C)CC[C@@H](O[C@@H]2O[C@H](CO)[C@@H](O)[C@H](O)[C@H]2O)C(C)(C)[C@@H]1CC3`, the half-inhibitory concentration (IC50) with Human alphaherpesvirus 1 was ≥ 33.3 µM; in the experiment with Influenza A virus, > 33.3 µM; in the experiment on Coxsackievirus B3 it was ≥ 33.3 µM.

For the molecule `C[C@H](CC[C@H](O[C@@H]1OC[C@H](O)[C@H](O)[C@H]1O)C(C)(C)O)[C@H]1CC[C@@]2(C(=O)O)C3=C(CC[C@]12C)[C@@]1(C)CC[C@@H](O[C@@H]2O[C@H](CO)[C@@H](O)[C@H](O)[C@H]2O)C(C)(C)[C@@H]1CC3`, the 50% inhibitory concentration (IC50) with Human alphaherpesvirus 1 was ≥ 33.3 µM; in the experiment on Influenza A virus, > 33.3 µM; in the experiment on Coxsackievirus B3 it was ≥ 33.3 µM.

As to `C[C@H](CC[C@H](O[C@@H]1OC[C@H](O)[C@H](O)[C@H]1O)C(C)(C)O)[C@H]1CC[C@@]2(C(=O)O)[C@@H]3CC[C@H]4C(=CC[C@@H](O[C@@H]5OC[C@H](O)[C@H](O)[C@H]5O)C4(C)C)C[C@H]3CC[C@]12C`, the values for the IC50 in the experiment on Human alphaherpesvirus 1, in the experiment with Influenza A virus and in the experiment on Coxsackievirus B3 were ≥ 33.3 µM, > 33.3 µM and ≥ 33.3 µM, respectively.

For the molecule `C[C@H](CC[C@H](O[C@@H]1OC[C@H](O)[C@H](O)[C@H]1O)C(C)(C)O)[C@H]1CC[C@@]2(C(=O)O)[C@@H]3CC[C@H]4C(=CC[C@@H](O[C@@H]5O[C@H](CO)[C@@H](O)[C@H](O)[C@H]5O)C4(C)C)C[C@H]3CC[C@]12C`, the IC50 was ≥ 33.3 µM in the experiment with Human alphaherpesvirus 1, > 33.3 µM in the experiment with Influenza A virus and ≥ 33.3 µM in the experiment on Coxsackievirus B3.

As for `C[C@H](CC[C@H](O[C@H]1O[C@@H](CO)[C@H](O)[C@@H](O)[C@@H]1O)C(C)(C)O)[C@H]1CC[C@@]2(C(=O)O)C3=C(CC[C@]12C)[C@@]1(C)CC[C@@H](O[C@@H]2O[C@H](CO)[C@@H](O)[C@H](O)[C@H]2O)C(C)(C)[C@@H]1CC3`, the IC50 with Human alphaherpesvirus 1 was ≥ 33.3 µM; with Influenza A virus, > 33.3 µM; in the experiment with Coxsackievirus B3, ≥ 33.3 µM.

As for `CC(=O)OC[C@H]1O[C@@H](O[C@@H]2CC=C3C[C@H]4CC[C@]5(C)[C@@H]([C@H](C)CC[C@H](O)C(C)(C)O)CC[C@@]5(C(=O)O)[C@@H]4CC[C@@H]3C2(C)C)[C@H](O)[C@@H](O)[C@@H]1O`, the IC50 is ≥ 33.3 µM in the experiment on Human alphaherpesvirus 1, > 33.3 µM in the experiment with Influenza A virus and ≥ 33.3 µM in the experiment on Coxsackievirus B3.
